pIC50: −log10 of the molar value. “And” between values parts separate entries of the source, which are not always exact repeats. Equal entries are not always repeated. The source made the active and inactive calls.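 How the source made its calls: active means peak inhibition above 30% of the KCNK3 potassium channel at some dose, plus a fitted dose response curve; inactive means no inhibition at any dose, or no fitted curve.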
Molecular target: Potassium channel subfamily K member 3 (Rattus norvegicus) (UniProt O54912)
Assay: KCNK3 potassium channel inhibitors, SAR follow-up, selectivity assay for KCNK9 inhibitor project, cell-based, FluxOR thallium flux, CRC set 3 (AID 623894)
Details: KCNK3-expressing cell line, FluxOR thallium flux fluorescence; for flux ratio, lower = inhibition: at 30 µM (top of the series)
Method in brief: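 Assay system: tetracycline-induced KCNK3 CHO cells / Times: dye loading 90 min, compound exposure 20 min, room temperature, dark / Signal: kinetic thallium-flux fluorescence with FluxOR dye, 110 s post-stimulus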

Potassium channel subfamily K member 3 (Rattus norvegicus), sequence (O54912 whole entry, looked up): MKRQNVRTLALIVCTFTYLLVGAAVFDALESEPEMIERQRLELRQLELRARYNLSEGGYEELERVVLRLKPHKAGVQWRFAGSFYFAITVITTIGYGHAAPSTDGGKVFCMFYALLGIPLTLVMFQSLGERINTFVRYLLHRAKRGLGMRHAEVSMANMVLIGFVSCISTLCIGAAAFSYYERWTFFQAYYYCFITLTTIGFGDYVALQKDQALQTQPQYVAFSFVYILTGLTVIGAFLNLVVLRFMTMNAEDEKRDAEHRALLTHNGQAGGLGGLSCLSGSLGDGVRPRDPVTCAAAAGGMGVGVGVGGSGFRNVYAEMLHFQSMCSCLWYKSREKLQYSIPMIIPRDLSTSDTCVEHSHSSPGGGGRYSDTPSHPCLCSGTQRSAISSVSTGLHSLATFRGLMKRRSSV

SMILES | pIC50 | flux ratio, lower = inhibition
CC(C1CC2CCC1C2)n1c(SCCc2ccccn2)nnc1-c1ccco1 (configuration not stated) | 5.73 | 
CC(C1CC2CCC1C2)n1c(SCC(=O)N2CCN(C)CC2)nnc1-c1ccco1 (configuration not stated) | 4.61 | 
C[C@H](C1CCCCC1)n1c(-c2ccccc2F)n[nH]c1=S | 5.23 | 
COc1cccc(-c2n[nH]c(=S)n2[C@H](C)[C@@H]2CC3CC[C@H]2C3)c1 | 5.96 | 
C[C@H]([C@@H]1CC2CC[C@H]1C2)n1c(-c2ccccc2F)n[nH]c1=S | 6.92 | 
COc1cccc(CCSc2nnc(-c3ccco3)n2C(C)C2CC3CCC2C3)c1 (configuration not stated) | 6.05 | 
COc1ccc(C(=O)CCSc2nnc(-c3ccco3)n2C(C)C2CC3CCC2C3)cc1OC (configuration not stated) | 6.49 | 
C[C@@H]([C@@H]1CC2CC[C@H]1C2)n1c(-c2ccco2)n[nH]c1=S | 6.09 and 5.18 | 
CC(C1CC2CCC1C2)n1c(N)nnc1-c1ccco1 (configuration not stated) |  | inactive
COc1ccc(CC(=O)NCc2ccccc2-c2ccccc2C(=O)NCc2ccc(F)cc2F)cc1 | 6.70 | 
CC(C1CC2CCC1C2)n1c(SCCc2cccc(O)c2)nnc1-c1ccco1 (configuration not stated) | 5.78 | 
CC(C1CCN(C)CC1)n1c(-c2ccco2)n[nH]c1=S (configuration not stated) |  | inactive
CC(C1C[C@H]2CCC1C2)n1c(-c2ccsc2)n[nH]c1=S (some centres not stated) | 4.97 | 
C[C@H](C1CCCCC1)n1c(-c2ccsc2)n[nH]c1=S | 5.22 | 
COc1cccc(-c2n[nH]c(=S)n2[C@H](C)C2CCCCC2)c1 | 4.91 | 
CC(C1CC2CCC1C2)n1c(SCCN2CCOCC2)nnc1-c1ccco1 (configuration not stated) |  | inactive
COc1ccc(NC(=O)CSc2nnc(-c3ccco3)n2C(C)C2CC3CCC2C3)cc1OC (configuration not stated) | 4.52 | 
CC([C@@H]1CC2CC[C@H]1C2)n1c(-c2ccsc2)n[nH]c1=S (some centres not stated) | 5.93 | 
COc1ccc(CSc2nnc(-c3ccco3)n2C(C)C2CC3CCC2C3)cc1OC (configuration not stated) | 5.66 | 
COc1cccc(-c2nnc(SSc3nnc(-c4cccc(OC)c4)n3C(C)C3CC4CCC3C4)n2C(C)C2CC3CCC2C3)c1 (configuration not stated) | 5.76 | 
C[C@H]([C@@H]1CC2CC[C@H]1C2)n1c(-c2ccco2)n[nH]c1=S | 6.80 | 
CC(C1CC2CCC1C2)n1c(-c2ccco2)nn(CCc2ccncc2)c1=S (configuration not stated) | 5.33 | 

From PubChem BioAssay AID623894 (Johns Hopkins Ion Channel Center, 2012)
